Assay results collected from several papers.
Compare with care: the assays were run in different laboratories.
Target: Voltage-gated inwardly rectifying potassium channel KCNH2 (KCNH2, Homo sapiens, UniProt Q12809)

| SMILES | assay | system | conditions | endpoint | result |
| --- | --- | --- | --- | --- | --- |
| Cn1cc2c(C(=O)O)ccc(NS(=O)(=O)c3ccc(OCC4CCC4)c(Cl)c3)c2n1 | ion current | – | – | IC50 | > 10 µM |
| CC(=O)N1CCC(C(=O)N2CCN3C(=O)c4cc(-c5ccccc5)ccc4NC(=O)C3C2)CC1 (stereo not drawn) | ion current, inhibitor, patch clamp | HEK293 | 10 µM | inhibition | 4% |
| CC(C)(C)c1sc2ncnc(Oc3c(F)cccc3OC(F)(F)F)c2c1-c1ccc(Cl)cc1 | ligand displacement, radioligand | – | 10 µM | inhibition | > 50% |
| NC/C(=C\F)COc1cccc(Cn2c(=S)[nH]c(=O)c3[nH]cnc32)c1 | ion current, inhibitor | – | 10 µM | inhibition | 3.8% |
| CCOC(=O)C1=C(CN2CCC[C@@H]2C(=O)Nc2ccc(B(O)O)cc2)NC(c2nccs2)=N[C@H]1c1ccc(F)cc1Br | ion current, inhibitor, patch clamp | HEK293 | 1 µM, pH 7.4 | inhibition | 14.6% |
| COC1=CC(c2ccc[nH]2)=N/C1=C\c1[nH]c(Cc2ccc(OC(F)(F)F)cc2)cc1Cc1ccc(OC(F)(F)F)cc1 | ion current, inhibitor, patch clamp | – | 50 µM | inhibition | 26.6% |
| COc1cc(N)c(Cl)cc1C(=O)NC1CCN(CCCOc2ccc(F)cc2)CC1OC (stereo not drawn) | ion current, inhibitor, patch clamp | HEK293 | 100 pM, pH 7.4 | inhibition | 3.11% |
| CN1C[C@H](COc2nccc3c(NCc4ccco4)cc(Cl)nc23)OC1=O | ion current, inhibitor | HEK293 | 30 µM | inhibition | 37.1% |
| CCCN1CCCC[C@H]1C(=O)Nc1c(C)cccc1C | ion current, inhibitor, patch clamp | – | 100 µM | inhibition | 82.3% |
